{"source": "ChEMBL document CHEMBL1828538", "about": "“Synthesis and pharmacological evaluation of indole-based sigma receptor ligands” (Eur J Med Chem, 2011)", "key": {"[1]": {"assay": "Displacement of [3H]di-o-tolylguanidine from sigma 2 receptor in rat brain membrane after 120 mins", "type": "cell membranes", "how_it_was_run": "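Rat whole-brain homogenate without cerebellum (400–500 μg) incubated with 3 nM [3H]DTG plus 300 nM (+)-pentazocine to mask sigma-1 sites. Filtration through PEI-soaked glass fiber, scintillation counting, run in duplicate. Ki by Cheng-Prusoff.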"}, "Rattus norvegicus": {"species": "Rattus norvegicus", "assay": "Selectivity ratio of Ki for sigma 1 receptor in rat brain membrane to sigma 2 receptor in rat brain membrane", "type": "cell membranes"}, "[2]": {"target": "Sigma non-opioid intracellular receptor 1 (Rattus norvegicus, UniProt Q9R0C9)", "sequence (Q9R0C9 whole entry)": "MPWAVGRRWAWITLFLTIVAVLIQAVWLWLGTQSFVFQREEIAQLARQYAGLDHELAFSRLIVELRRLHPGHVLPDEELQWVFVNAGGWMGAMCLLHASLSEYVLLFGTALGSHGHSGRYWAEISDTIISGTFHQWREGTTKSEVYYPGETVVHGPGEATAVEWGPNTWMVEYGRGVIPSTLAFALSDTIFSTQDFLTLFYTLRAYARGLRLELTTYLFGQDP", "assay": "Displacement of (-)-[3H]pentazocine from sigma 1 receptor in rat brain membrane after 120 mins", "type": "cell membranes"}, "[3]": {"assay": "Binding affinity to sigma 2 receptor", "how_it_was_run": "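Rat whole-brain homogenate without cerebellum (400–500 μg) incubated with 3 nM [3H]DTG plus 300 nM (+)-pentazocine to mask sigma-1 sites. […] Filtration through PEI-soaked glass fiber, scintillation counting, run in duplicate. Ki by Cheng-Prusoff.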"}}, "data": [{"compound": "CC(=O)c1ccc2c(ccn2CCCCN2CCN(C3CCCCC3)CC2)c1", "values": [{"measurement": "Ki", "setting": "[1]", "result": 2.31, "unit": "nM"}, {"measurement": "Ratio Ki", "setting": "Rattus norvegicus", "result": 2.3}, {"measurement": "Ki", "setting": "[2]", "result": 5.33, "unit": "nM"}]}, {"compound": "COc1cc2c(cc1OC)CN(CCCCn1ccc3ccccc31)CC2", "values": [{"measurement": "Ki", "setting": "[2]", "result": 141, "unit": "nM"}]}, {"compound": "c1ccc2c(c1)c(-c1ccoc1)cn2CCCCN1CCN(C2CCCCC2)CC1", "values": [{"measurement": "Ki", "setting": "[1]", "result": 10.1, "unit": "nM"}, {"measurement": "Ratio Ki", "setting": "Rattus norvegicus", "result": 3.4}, {"measurement": "Ki", "setting": "[2]", "result": 34.5, "unit": "nM"}]}, {"compound": "Fc1ccc(N2CCN(CCCCn3cc(-c4ccoc4)c4ccccc43)CC2)cc1", "values": [{"measurement": "Ki", "setting": "[1]", "result": 157, "unit": "nM"}, {"measurement": "Ratio Ki", "setting": "Rattus norvegicus", "result": 1.8}, {"measurement": "Ki", "setting": "[2]", "result": 279, "unit": "nM"}]}, {"compound": "Fc1ccc(N2CCN(CCCCn3cc(-c4ccccc4)c4ccccc43)CC2)cc1", "values": [{"measurement": "Ki", "setting": "[1]", "result": 9.96, "unit": "nM"}, {"measurement": "Ratio Ki", "setting": "Rattus norvegicus", "result": 22.3}, {"measurement": "Ki", "setting": "[2]", "result": 222, "unit": "nM"}]}, {"compound": "CC(=O)c1ccc2c(ccn2CCCCN2CCN(c3ccc(F)cc3)CC2)c1", "values": [{"measurement": "Ki", "setting": "[1]", "result": 3.3, "unit": "nM"}, {"measurement": "Ratio Ki", "setting": "Rattus norvegicus", "result": 0.6}, {"measurement": "Ki", "setting": "[2]", "result": 2.13, "unit": "nM"}]}, {"compound": "Fc1ccc(N2CCN(CCCCn3ccc4ccccc43)CC2)cc1", "values": [{"measurement": "Ratio Ki", "setting": "Rattus norvegicus", "result": 5.4}, {"measurement": "Ki", "setting": "[2]", "result": 71.5, "unit": "nM"}]}, {"compound": "COc1cc2c(cc1OC)CN(CCCCNC(=O)c1cc(Br)cc(OC)c1OC)CC2", "values": [{"measurement": "Ki", "setting": "[3]", "result": 8.2, "unit": "nM"}]}, {"compound": "c1ccc(-c2cn(CCCCN3CCN(C4CCCCC4)CC3)c3ccccc23)cc1", "values": [{"measurement": "Ki", "setting": "[1]", "result": 12.3, "unit": "nM"}, {"measurement": "Ratio Ki", "setting": "Rattus norvegicus", "result": 7.5}, {"measurement": "Ki", "setting": "[2]", "result": 92.4, "unit": "nM"}]}, {"compound": "COc1cc2c(cc1OC)CN(CCCCn1cc(-c3ccoc3)c3ccccc31)CC2", "values": [{"measurement": "Ki", "setting": "[1]", "result": 12, "unit": "nM"}, {"measurement": "Ratio Ki", "setting": "Rattus norvegicus", "result": 51.1}, {"measurement": "Ki", "setting": "[2]", "result": 614, "unit": "nM"}]}, {"compound": "Fc1ccc(-c2cn(CCCCN3CCN(C4CCCCC4)CC3)c3ccccc23)cc1", "values": [{"measurement": "Ratio Ki", "setting": "Rattus norvegicus", "result": 4}]}, {"compound": "COc1cc2c(cc1OC)CN(CCCCn1ccc3cc(C(C)=O)ccc31)CC2", "values": [{"measurement": "Ki", "setting": "[1]", "result": 1.42, "unit": "nM"}, {"measurement": "Ratio Ki", "setting": "Rattus norvegicus", "result": 10.2}, {"measurement": "Ki", "setting": "[2]", "result": 14.6, "unit": "nM"}]}, {"compound": "COc1cc2c(cc1OC)CN(CCCCn1cc(-c3ccccc3)c3ccccc31)CC2", "values": [{"measurement": "Ki", "setting": "[1]", "result": 46.3, "unit": "nM"}, {"measurement": "Ratio Ki", "setting": "Rattus norvegicus", "result": 15.4}, {"measurement": "Ki", "setting": "[2]", "result": 714, "unit": "nM"}]}]}
